Residue numbers refer to the chain shown, from its start.
Tests used:
Conditions in all cases: stereoisomer not certain
OR2C3 [1] = tested on: T1, OR2C3
T1 sequence (whole entry): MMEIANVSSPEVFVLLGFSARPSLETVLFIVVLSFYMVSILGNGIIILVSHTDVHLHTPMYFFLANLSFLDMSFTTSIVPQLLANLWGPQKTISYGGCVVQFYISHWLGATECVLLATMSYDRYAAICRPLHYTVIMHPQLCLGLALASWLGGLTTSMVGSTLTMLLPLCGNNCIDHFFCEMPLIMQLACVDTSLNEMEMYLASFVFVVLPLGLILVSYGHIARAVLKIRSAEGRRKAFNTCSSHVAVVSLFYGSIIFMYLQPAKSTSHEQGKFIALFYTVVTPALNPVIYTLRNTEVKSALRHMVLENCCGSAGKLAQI
Method in brief: (§1)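 Each receptor–molecule pair is labelled responsive or non-responsive (inactive) according to whether the original authors judged the measured signal statistically different from baseline. The data were taken from the main text and supplementary material of published papers and checked for typos and inconsistencies. Assay methods differed by source, with transient luciferase assays in mammalian cell lines being common.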

OR2C3 [2] = tested on: T2, OR2C3; remark: listed apart in the source
T2 sequence (whole entry): T1 sequence (whole entry) with A20T, V289L
Method in brief: as §1

OR2D2 (Homo sapiens) = biological target: T3, OR2D2 (Homo sapiens) (UniProt Q9H210)
T3 sequence (whole entry): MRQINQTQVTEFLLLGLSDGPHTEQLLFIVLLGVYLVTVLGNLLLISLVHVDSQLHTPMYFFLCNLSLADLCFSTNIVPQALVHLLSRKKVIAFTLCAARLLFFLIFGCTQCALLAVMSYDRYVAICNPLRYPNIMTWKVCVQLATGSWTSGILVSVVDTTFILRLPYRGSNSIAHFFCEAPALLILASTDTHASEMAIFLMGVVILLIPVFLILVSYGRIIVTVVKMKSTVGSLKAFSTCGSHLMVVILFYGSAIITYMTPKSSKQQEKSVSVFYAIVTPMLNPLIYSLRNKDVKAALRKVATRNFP
Method in brief: as §1

OR2D2 S148P I163T M202T = tested on: T4, OR2D2 S148P I163T M202T
T4 sequence (whole entry): T3 sequence (whole entry) with S148P, I163T, M202T
Method in brief: as §1

OR2D3 (Homo sapiens) = biological target: T5, OR2D3 (Homo sapiens) (UniProt Q8NGH3)
T5 sequence (whole entry): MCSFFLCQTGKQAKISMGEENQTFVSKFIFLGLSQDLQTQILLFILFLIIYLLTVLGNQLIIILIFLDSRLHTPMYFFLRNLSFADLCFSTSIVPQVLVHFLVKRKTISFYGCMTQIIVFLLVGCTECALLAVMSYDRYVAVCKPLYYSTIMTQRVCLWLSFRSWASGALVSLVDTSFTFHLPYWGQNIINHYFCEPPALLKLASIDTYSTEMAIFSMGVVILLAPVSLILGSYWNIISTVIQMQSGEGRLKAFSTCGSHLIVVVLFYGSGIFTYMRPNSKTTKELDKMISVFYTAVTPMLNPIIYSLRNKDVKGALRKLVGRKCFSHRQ
Method in brief: as §1

OR2D3 R155W = tested on: T6, OR2D3 R155W
T6 sequence (whole entry): T5 sequence (whole entry) with R155W
Method in brief: as §1

OR2F1 (Homo sapiens) = biological target: T7, OR2F1 (Homo sapiens) (UniProt Q13607)
T7 sequence (whole entry): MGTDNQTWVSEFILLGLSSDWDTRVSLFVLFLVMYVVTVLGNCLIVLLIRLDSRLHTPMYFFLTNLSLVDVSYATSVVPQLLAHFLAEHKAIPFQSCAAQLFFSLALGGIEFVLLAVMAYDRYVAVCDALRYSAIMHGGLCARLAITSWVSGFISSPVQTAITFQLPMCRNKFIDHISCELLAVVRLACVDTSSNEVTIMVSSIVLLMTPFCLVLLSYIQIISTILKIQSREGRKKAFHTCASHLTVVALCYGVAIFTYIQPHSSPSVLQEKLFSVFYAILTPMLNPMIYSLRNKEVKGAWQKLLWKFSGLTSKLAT
Method in brief: as §1

OR2F2 (Homo sapiens) = biological target: T8, OR2F2 (Homo sapiens) (UniProt O95006)
T8 sequence (whole entry): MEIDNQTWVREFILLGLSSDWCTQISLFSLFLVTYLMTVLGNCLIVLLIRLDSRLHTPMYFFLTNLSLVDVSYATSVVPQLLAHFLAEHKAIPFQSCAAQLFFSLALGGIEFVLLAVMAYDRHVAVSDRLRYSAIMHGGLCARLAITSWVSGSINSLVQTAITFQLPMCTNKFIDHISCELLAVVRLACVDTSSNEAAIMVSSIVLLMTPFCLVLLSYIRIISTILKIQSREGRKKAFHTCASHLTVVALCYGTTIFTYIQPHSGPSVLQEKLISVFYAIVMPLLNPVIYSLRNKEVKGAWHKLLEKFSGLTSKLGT
Method in brief: as §1

OR2G2 (Homo sapiens) = biological target: T9, OR2G2 (Homo sapiens) (UniProt Q8NGZ5)
T9 sequence (whole entry): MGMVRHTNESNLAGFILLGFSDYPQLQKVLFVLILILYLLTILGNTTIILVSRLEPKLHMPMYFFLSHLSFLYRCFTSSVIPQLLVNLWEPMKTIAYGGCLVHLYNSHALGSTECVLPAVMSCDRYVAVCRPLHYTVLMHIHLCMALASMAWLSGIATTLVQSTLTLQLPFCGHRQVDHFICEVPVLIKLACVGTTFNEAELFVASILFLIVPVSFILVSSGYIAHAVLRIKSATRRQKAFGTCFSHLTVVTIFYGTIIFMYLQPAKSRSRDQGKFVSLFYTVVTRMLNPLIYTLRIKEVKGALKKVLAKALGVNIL
Method in brief: as §1

OR2G2 L167P R236G = tested on: T10, OR2G2 L167P R236G
T10 sequence (whole entry): T9 sequence (whole entry) with L167P, R236G
Method in brief: as §1

OR2G3 (Homo sapiens) = biological target: T11, OR2G3 (Homo sapiens) (UniProt Q8NGZ4)
T11 sequence (whole entry): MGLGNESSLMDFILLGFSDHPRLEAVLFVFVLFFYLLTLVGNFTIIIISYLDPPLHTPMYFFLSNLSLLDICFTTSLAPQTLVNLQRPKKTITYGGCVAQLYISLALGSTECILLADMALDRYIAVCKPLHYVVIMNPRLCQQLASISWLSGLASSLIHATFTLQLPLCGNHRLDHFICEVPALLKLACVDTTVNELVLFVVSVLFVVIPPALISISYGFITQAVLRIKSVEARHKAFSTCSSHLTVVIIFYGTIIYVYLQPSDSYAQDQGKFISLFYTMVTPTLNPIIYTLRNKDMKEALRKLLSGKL
Method in brief: as §1

OR2G3 I289V = tested on: T12, OR2G3 I289V
T12 sequence (whole entry): T11 sequence (whole entry) with I289V
Method in brief: as §1

OR2G6 (Homo sapiens) = biological target: T13, OR2G6 (Homo sapiens) (UniProt Q5TZ20)
T13 sequence (whole entry): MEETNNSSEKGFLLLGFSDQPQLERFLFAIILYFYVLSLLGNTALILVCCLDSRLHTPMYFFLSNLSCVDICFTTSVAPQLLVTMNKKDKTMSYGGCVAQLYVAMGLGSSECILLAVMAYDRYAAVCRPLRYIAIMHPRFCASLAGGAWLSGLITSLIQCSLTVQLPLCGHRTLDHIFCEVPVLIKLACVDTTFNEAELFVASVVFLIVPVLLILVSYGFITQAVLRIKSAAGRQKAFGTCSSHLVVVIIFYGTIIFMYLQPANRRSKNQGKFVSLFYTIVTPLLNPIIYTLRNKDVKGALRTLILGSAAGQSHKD
Method in brief: as §1

OR2H1 (Homo sapiens) = biological target: T14, OR2H1 (Homo sapiens) (UniProt Q9GZK4)
T14 sequence (whole entry): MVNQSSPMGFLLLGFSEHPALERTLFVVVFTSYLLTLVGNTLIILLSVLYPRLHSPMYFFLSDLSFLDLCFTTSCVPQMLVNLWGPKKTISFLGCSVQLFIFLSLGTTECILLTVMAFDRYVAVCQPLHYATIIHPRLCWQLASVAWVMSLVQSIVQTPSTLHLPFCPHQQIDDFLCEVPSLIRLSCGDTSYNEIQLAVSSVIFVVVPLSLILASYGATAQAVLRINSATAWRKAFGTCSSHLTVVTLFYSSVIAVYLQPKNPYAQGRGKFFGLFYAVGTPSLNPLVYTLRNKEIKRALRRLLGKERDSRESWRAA
Method in brief: as §1

OR2H2 (Homo sapiens) = biological target: T15, OR2H2 (Homo sapiens) (UniProt O95918)
T15 sequence (whole entry): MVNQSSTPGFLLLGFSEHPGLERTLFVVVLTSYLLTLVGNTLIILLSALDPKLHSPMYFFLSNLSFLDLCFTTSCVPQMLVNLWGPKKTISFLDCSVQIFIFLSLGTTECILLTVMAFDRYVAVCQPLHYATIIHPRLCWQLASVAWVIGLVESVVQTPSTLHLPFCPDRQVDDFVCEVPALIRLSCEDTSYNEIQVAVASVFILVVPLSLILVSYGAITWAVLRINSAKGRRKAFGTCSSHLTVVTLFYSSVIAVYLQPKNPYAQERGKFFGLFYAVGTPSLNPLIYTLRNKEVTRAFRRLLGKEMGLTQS
Method in brief: as §1

OR2C3 (Homo sapiens) = biological target: T16, OR2C3 (Homo sapiens) (UniProt Q8N628)
T16 sequence (whole entry): T1 sequence (whole entry) with A20T, S68P, V289L
Method in brief: as §1

OR2C1 = tested on: T17, OR2C1
T17 sequence (whole entry): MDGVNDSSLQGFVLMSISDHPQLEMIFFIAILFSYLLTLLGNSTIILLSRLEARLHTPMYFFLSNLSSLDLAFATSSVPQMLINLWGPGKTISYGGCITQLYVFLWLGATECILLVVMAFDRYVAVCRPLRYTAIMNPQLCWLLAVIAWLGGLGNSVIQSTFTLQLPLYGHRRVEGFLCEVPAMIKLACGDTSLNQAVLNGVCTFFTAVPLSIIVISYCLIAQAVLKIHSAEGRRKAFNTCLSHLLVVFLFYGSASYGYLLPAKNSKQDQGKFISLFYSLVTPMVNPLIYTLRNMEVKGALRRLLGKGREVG
Method in brief: as §1

Measured: odorant receptor agonist call;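 further: active if original authors judged signal statistically different from baseline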

Cc1cnc(C)c(C)n1
not listed: OR2C3 (Homo sapiens) | OR2C1
inactive: all other assays above

C=CC(C)(CCC=C(C)C)OC(C)=O (centres undefined)
inactive: OR2G2 (Homo sapiens)

CCCCCC1C(=O)CCC1CC(=O)OC (centres undefined)
inactive: OR2G2 (Homo sapiens)

CC(=O)c1c(C)c([N+](=O)[O-])c(C(C)(C)C)c([N+](=O)[O-])c1C
not listed: OR2C3 [1] | OR2C3 [2] | OR2D2 S148P I163T M202T | OR2D3 R155W | OR2G2 L167P R236G | OR2G3 I289V | OR2C1
inactive: all other assays above

CCC(=O)C=CC1C(C)=CCCC1(C)C (centres undefined)
inactive: OR2G2 (Homo sapiens)

CCCCCC(=O)C(C)C(C)=O (centres undefined)
not listed: OR2C3 [1] | OR2C3 [2] | OR2D2 S148P I163T M202T | OR2D3 R155W | OR2G2 L167P R236G | OR2G3 I289V | OR2C1
inactive: all other assays above

c1coc(CSSCc2ccco2)c1
inactive: OR2C1

CC1=C(O)C(=O)OC1C (centres undefined)
not listed: OR2C3 (Homo sapiens) | OR2C1
inactive: all other assays above

— the M2OR odorant receptor database
